Assay outcomes deposited in PubChem BioAssay by several laboratories.
tolC growth inh: E. coli tolC mutant growth inhibition; E. coli BW25113 tolC mutant growth, OD615; growth inhibition, % at 10 µM (by protocol); 65,000 tested, 2.2% active; AID 573;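 active means growth inhibition at or above a cutoff equal to the mean over every tested compound plus 3 SD, cut at about 60% in these data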;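 further: growth measured after 20 h incubation at 37 °C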
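Signal: optical density read at 615 nm; Assay system: E. coli ΔtolC::kan strain BW25113; Times: 20 h incubation with compound, 37 °C; Dosing: 10 µM final, single dose.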
E coli WT exp: growth inhibitors of E. coli BW25113 wild type; 98,000 tested, 0.15% active; AID 710; growth inhibition, % at 100 µM; OD600 absorbance;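 active means growth inhibition above about 50% at one test dose, limit read from the data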;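 further: growth measured after 20 h incubation at 37 °C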
CYP2C9 inh: inhibitors of human CYP2C9; P11712; CYP2C9 Supersomes, luciferin-H conversion, luminescence; inhibition, % at 5 µM; 96,000 tested, 20% active; AID 777;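 active means blocking of liver enzyme CYP2C9 beyond about 50% at 5 µM, limit read from the data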
Target sequence (P11712 whole entry, looked up): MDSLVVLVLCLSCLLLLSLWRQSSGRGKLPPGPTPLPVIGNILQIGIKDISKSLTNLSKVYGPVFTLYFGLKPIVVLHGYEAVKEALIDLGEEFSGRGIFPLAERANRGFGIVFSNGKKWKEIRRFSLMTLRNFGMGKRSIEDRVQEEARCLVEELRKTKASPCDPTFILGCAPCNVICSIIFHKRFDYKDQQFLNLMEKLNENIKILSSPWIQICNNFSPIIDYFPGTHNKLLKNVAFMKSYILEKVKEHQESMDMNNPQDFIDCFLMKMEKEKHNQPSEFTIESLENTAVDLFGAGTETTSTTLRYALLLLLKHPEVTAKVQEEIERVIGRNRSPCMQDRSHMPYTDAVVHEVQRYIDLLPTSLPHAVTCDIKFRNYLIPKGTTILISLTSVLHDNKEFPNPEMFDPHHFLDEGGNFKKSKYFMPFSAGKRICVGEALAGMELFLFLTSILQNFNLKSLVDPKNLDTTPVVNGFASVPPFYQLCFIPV
CYP2C19 inhib: blocks human cytochrome P450 2C19. P33261. CYP2C19 Supersomes, luciferin-H EGE luminescence, 30 min. inhibition, % at 5 µM. 96,000 tested, 21% active. AID 778;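 active means CYP2C19 inhibition above a set limit at 5 µM in the primary screen, cut at about 50% in these data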;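 further: plate controls were negative control wells for no effect and 2.5 mM tranylcypromine positive control for full effect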
CYP2C9 activ: activators of human CYP2C9; 96,000 tested, 1.4% active; P11712; recombinant CYP2C9, luciferin-H conversion, luminescence; stronger effect = higher value; factor 1 = untreated enzyme, 0 = blocked; activation factor at 5 µM;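 active means activation factor of 2 or more for CYP2C9 at a 5 µM dose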;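 further: 0 = sulfaphenazole-blocked wells and 1 = vehicle-only wells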
CYP2C19 activ: increases human CYP2C19 enzyme activity; activation factor at 5 µM; P33261; 96,000 tested, under 10 active; recombinant CYP2C19, luciferin-H EGE luminescence; stronger effect = higher value; 0 = fully inhibited enzyme, 1 = untreated enzyme;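 active means activation factor of at least 2 at 5 µM in the primary screen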;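 further: 0 = wells with 2.5 mM tranylcypromine and 1 = vehicle-only wells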
* marks the source's active call; other numbers are inactive results; / = no result given. Most compounds without a hit are left out; they make up all but 29% or so of the library.

SMILES	tolC growth inh	E coli WT exp	CYP2C9 inh	CYP2C19 inhib	CYP2C9 activ	CYP2C19 activ
CC1CCN(S(=O)(=O)c2ccc(NC(=O)CN3CCN(C)CC3)cc2)CC1	-17.5	3.0	-7.2	-2.4	1.1	1
Cc1ccc(CNC(=O)C2CCN(S(=O)(=O)c3cnc[nH]3)CC2)cc1	/	-1.0	89.7*	15.9	0.1	0.8
COc1cc([N+](=O)[O-])ccc1NC(=O)CCCOc1ccccc1	/	-3.0	35.3	63.6*	0.6	0.4
CCN(CC)S(=O)(=O)c1ccc2nc(SC)sc2c1	/	5.0	33.4	77.5*	0.7	0.2
CCOc1ccc(-c2nc(CSCC(=O)NCCN3CCOCC3)c(C)o2)cc1	-34.7	7.0	24.7	31.5	0.8	0.7
O=C(NCCC1=CCCCC1)c1coc(=O)c(Br)c1	/	5.0	33.4	33.1	0.7	0.7
Cc1ccc2cccc(OC(=O)c3ccc4c(c3)OCCO4)c2n1	4.4	16.0	-9.2	6.4	1.1	0.9
O=C(O)c1cc(S(=O)(=O)Nc2ccccc2C(=O)O)ccc1O	-1.4	-11.0	9.2	-2.5	0.9	1
Cc1ccc(S(=O)(=O)NCCc2ccccc2)cc1	/	6.0	64.9*	96.5*	0.4	0
O=C(Cn1c(C(=O)N2CCc3ccccc3C2)cc2sccc21)c1ccccc1	29.0	-20.0	64.1*	68.6*	0.4	0.3
CCCCNC(=O)CCNS(=O)(=O)c1ccc(Br)cc1	/	7.0	-166.3	19.0	2.7*	0.8
CCCCc1nc(NCCN2CCOCC2)c(C#N)c2c1COC(C)(C)C2	16.1	6.0	69.4*	28.3	0.3	0.7
CCC(C)(C)NC(=O)C(c1cccnc1)N(CCOC)C(=O)Cn1nnc2ccccc21 (stereo not drawn)	-16.2	1.0	5.2	7.5	0.9	0.9
Cc1cc(C)nc(SCc2nnc(SCC(=O)Nc3ccc(C)c(C)c3)o2)n1	27.4	2.0	74.3*	87.9*	0.3	0.1
O=C(O)CC1(c2ccccc2)C(=O)c2ccccc2C1=O	-11.2	/	-2.8	0.5	1	1
CN1C(=O)c2oc3ccc(Br)cc3c(=O)c2C1c1ccncc1 (stereo not drawn)	-19.8	/	43.5	17.9	0.6	0.8
Cc1cccc(NC(=O)c2oc3c(c2C)C(=O)CC(C)(C)C3)n1	11.6	-5.0	18.1	4.4	0.8	1
CC(C)Oc1cccc(-c2nnc(SCC(=O)Nc3ccc4c(c3)OCCO4)n2N)c1	/	-7.0	70.6*	50.3*	0.3	0.5
CC1CN(Cc2nc3c(c(=O)[nH]c(=O)n3C)n2CC(N)=O)CC(C)O1 (stereo not drawn)	-12.7	4.0	11.5	-15.9	0.9	1.2
COC(=O)CCC(=O)N1CCc2cc(S(=O)(=O)N3CCN(c4ccccc4Cl)CC3)ccc21	8.5	2.0	59.0*	32.5	0.4	0.7
COC(=O)c1ccc(C(=O)Nc2cc(Cl)ccc2Cl)cc1NC(=O)c1ccc(N(C)C)cc1	/	-9.0	3.7	-8.3	1	1.1
CCOC(=O)Cn1cnc2sc3c(c2c1=O)CCC3	3.1	-4.0	7.6	26.3	0.9	0.7
CSc1cccc(NC(=O)C(C)NS(=O)(=O)c2ccc(F)cc2)c1 (stereo not drawn)	/	1.0	-0.7	61.8*	1	0.4
CCOc1ccc(-c2nnn(CC(=O)Nc3cccc(OC)c3)n2)cc1OCC	29.3	-13.0	19.6	45.9	0.8	0.5
CCOC(=O)c1ccccc1NC(=O)CSc1nc2ccccc2n1CC(=O)N1CCCC1	14.1	2.0	86.6*	81.8*	0.1	0.2
SMILES	tolC growth inh	E coli WT exp	CYP2C9 inh	CYP2C19 inhib	CYP2C9 activ	CYP2C19 activ
Cc1nc2ccc(S(=O)(=O)NCC(=O)N3CCCCC3)cc2s1	-10.9	-3.0	1.9	20.8	1	0.8
CCc1nnc(NCC(=O)N2CCc3ccccc32)s1	15.8	-3.0	59.5*	47.6	0.4	0.5
O=C(CSc1nnnn1Cc1ccccc1)c1ccccc1	-24.3	26.0	14.9	74.3*	0.9	0.3
COc1ccc(Cl)cc1NC(=O)CC(C)=O	-4.8	-5.0	-260.7	7.9	3.6*	0.9
CCOc1ccc(CC(=O)N2CCN(c3ccc(N4CCOCC4)nn3)CC2)cc1OCC	-15.8	-6.0	8.4	-1.4	0.9	1
CCOc1ccccc1N(C)C(=O)C1CCN(S(=O)(=O)c2cccc3nonc23)CC1	1.5	-3.0	94.1*	84.9*	0.1	0.2
